In publication PMC11897355 (Nature Communications, 2025):
Residue numbers refer to the chain shown, from its start. “Also recorded” adds a separate entry of the source.

How the values were obtained:
[1] = target: T1, WT GlyT1 (Homo sapiens, UniProt P48067); assay: [3H]glycine kinetic uptake assay, WT GlyT1; type: cell-based
T1 sequence (P48067 1-652 isoform P48067-3): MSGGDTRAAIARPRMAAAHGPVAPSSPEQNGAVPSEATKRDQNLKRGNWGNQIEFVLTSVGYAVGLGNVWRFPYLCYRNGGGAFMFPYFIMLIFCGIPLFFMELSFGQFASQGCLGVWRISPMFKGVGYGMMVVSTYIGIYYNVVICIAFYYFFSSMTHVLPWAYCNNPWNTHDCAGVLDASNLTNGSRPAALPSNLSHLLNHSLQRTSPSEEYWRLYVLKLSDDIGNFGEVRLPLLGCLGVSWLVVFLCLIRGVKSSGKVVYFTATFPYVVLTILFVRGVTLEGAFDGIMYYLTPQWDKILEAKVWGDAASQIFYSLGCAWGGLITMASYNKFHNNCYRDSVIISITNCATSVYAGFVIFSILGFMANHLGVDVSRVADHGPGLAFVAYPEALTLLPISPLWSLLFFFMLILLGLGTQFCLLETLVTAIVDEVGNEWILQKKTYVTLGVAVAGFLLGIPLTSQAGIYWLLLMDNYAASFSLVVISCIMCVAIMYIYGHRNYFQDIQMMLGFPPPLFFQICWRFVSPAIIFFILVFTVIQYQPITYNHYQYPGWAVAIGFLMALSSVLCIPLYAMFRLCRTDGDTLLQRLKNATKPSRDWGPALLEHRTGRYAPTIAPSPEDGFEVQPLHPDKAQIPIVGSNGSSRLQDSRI

[2] = target: T2, wild-type GlyT1 (Homo sapiens, UniProt P48067); assay: [3H]glycine uptake inhibition assay, wild-type GlyT1 in HEK-293F cells; type: cell-based; conditions: IC50, [3H]glycine uptake
T2 sequence (P48067 1-652 isoform P48067-3): T1 sequence (P48067 1-652 isoform P48067-3)
How it was run: (§1)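 HEK-293F cells (2.5 × 10^6/mL) infected with baculovirus carrying wild-type or sequence-verified mutant human GlyT1. Cells collected after 15 h and washed in HEPES-Tris pH 7.4 uptake buffer, then preincubated 10 min with graded inhibitor. Uptake ran 1 min at 25 °C with 25 μM [3H]glycine/unlabeled glycine (1:2500). Two cold washes, lysis in 1% Triton X-100, scintillation counting. Uptake normalized to untreated cells. Three independent experiments in triplicate; IC50 fitted to mean data.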

[3] = target: T3, G319S GlyT1 mutant (Homo sapiens, UniProt P48067, G373S); assay: [3H]glycine uptake inhibition assay, GlyT1 G319S mutant; type: cell-based
T3 sequence (P48067 1-652 isoform P48067-3 G319S): T1 sequence (P48067 1-652 isoform P48067-3) with G319S
How it was run: as §1

[4] = target: T4, L422T GlyT1 mutant (Homo sapiens, UniProt P48067, L476T); assay: [3H]glycine uptake inhibition assay, GlyT1 L422T mutant; type: cell-based
T4 sequence (P48067 1-652 isoform P48067-3 L422T): T1 sequence (P48067 1-652 isoform P48067-3) with L422T
How it was run: as §1

[5] = system: GlyT1; conditions: rat primary neurons; cited from earlier work
[6] = target: T5, wild-type GlyT2 (Homo sapiens, UniProt Q9Y345); assay: [3H]glycine uptake inhibition assay, wild-type GlyT2; type: cell-based
T5 sequence (Q9Y345 1-797): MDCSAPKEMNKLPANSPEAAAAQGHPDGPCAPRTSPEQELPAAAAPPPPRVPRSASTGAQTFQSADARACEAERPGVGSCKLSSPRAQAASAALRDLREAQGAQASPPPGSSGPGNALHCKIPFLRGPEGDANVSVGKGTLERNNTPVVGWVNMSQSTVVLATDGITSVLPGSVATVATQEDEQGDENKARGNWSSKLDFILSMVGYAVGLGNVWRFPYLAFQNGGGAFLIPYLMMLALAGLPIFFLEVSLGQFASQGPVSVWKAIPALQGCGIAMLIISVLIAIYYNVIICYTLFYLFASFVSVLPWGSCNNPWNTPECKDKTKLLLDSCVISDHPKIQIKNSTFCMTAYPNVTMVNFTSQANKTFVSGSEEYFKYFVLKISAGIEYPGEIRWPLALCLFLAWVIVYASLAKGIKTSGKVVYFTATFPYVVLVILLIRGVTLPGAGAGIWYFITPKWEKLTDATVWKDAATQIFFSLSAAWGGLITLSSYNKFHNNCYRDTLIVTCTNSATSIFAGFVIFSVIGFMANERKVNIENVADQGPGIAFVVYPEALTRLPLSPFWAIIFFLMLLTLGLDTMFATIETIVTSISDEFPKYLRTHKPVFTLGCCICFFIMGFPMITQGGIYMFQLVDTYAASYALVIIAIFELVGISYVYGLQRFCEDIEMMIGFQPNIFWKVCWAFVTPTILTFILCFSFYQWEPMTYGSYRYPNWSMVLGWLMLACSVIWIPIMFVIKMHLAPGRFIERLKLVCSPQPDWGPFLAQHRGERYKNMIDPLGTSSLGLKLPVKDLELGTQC

[7] = target: T6, S479G GlyT2 mutant (Homo sapiens, UniProt Q9Y345, S479G); assay: [3H]glycine uptake inhibition assay, GlyT2 S479G mutant; type: cell-based
T6 sequence (Q9Y345 1-797 S479G): T5 sequence (Q9Y345 1-797) with S479G

[8] = target: T5, wild-type GlyT2; conditions: cited from earlier work
[9] = system: HEK-293F cells; assay: Cholesterol quantification after MβCD or wsCHOL treatment; type: cell-based, human
[10] = system: WT GlyT1; assay: Cell surface biotinylation and immunoblot; type: cell-based, human; conditions: 2.5 mg/mL and 3.5 mg/mL MβCD

NCC(=O)O [glycine]
Km ([1]; WT GlyT1, untreated cells): 126 µM

C[C@@H](Oc1ccc(S(C)(=O)=O)cc1C(=O)N1C[C@@H]2C[C@]2(c2cc(C(F)(F)F)on2)C1)C(F)(F)F [iclepertin]
IC50 ([2]; wild-type GlyT1): 0.162 ± 0.0196 µM | inhibition of G319S mutant [3]: not inhibited; also recorded: no visible inhibition effect | IC50 [4]: 5.25 ± 0.33 µM | IC50 [5]: 0.0052 ± 0.0012 µM

CNCC(=O)O [sarcosine, N-methyl glycine]
IC50 ([2]; wild-type GlyT1, mean ± S.E.M.): 96.8 ± 13.7 µM | IC50 [3]: 18600 ± 1550 µM | reduction of inhibitory potency on G319S compared to WT GlyT1 [3]: ~ 200 fold | sensitivity of WT GlyT2 to inhibition [6]: not sensitive | susceptibility of S479G GlyT2 to inhibition [7]: susceptibility similar to that of WT GlyT1 | inhibition of GlyT1 versus GlyT2 [8]: can inhibit GlyT1 but not GlyT2

Methyl-β-cyclodextrin [MβCD]
decrease of cholesterol content on the membrane ([9]; 2.5 mg/mL MβCD): 10% | decrease of cholesterol content on the membrane ([9]; 3.5 mg/mL MβCD): 20% | reduction of Vmax compared to WT GlyT1 ([1]; 2.5 mg/mL MβCD): about 19.6% | reduction of Vmax compared to WT GlyT1 ([1]; 3.5 mg/mL MβCD): ~26.7% | effect on Km values ([1]; 2.5 and 3.5 mg/mL MβCD): remained relatively unaffected | effect on surface expression of GlyT1 [10]: without altering the surface expression
